Screens: PubChem, several laboratories
Rce1 inh: yeast Rce1p protease inhibitors, primary screen, biochemical, fluorescence, cell-free homogeneous; yeast membranes, quenched prenylated peptide cleavage fluorescence; CAAX prenyl protease 2 (Saccharomyces cerevisiae (strain ATCC 204508 / S288c)), Q03530; hit rate 0.27% among 290,000; calls only;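 active means fall in fluorescence gain of 50% or more versus controls, with final raw signal at or below 3038400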
MEKK3 PB1 HTS: modulators of MEKK3-MEK5 PB1 binding, primary screen, biochemical, wildtype MEKK3, multiplex bead flow cytometry, Alexa488-MEK5; Mitogen-activated protein kinase kinase kinase 3 (Homo sapiens), Q99759; bead-based flow cytometry, Alexa488-MEK5 binding to MEKK3; actives lie on both sides; 0 = blocked by unlabeled MEK5, 100 = vehicle; binding response (% of control), % at 10 µM; hit rate 1.4% among 290,000; AID 1529, 2009;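 active means binding response more than 3 SD above or below the average of its plate-row segment, actives on both sides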;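 further: Alexa488 bead fluorescence after subtracting the streptavidin-only scavenger bead signal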
T cell modulator: modulators of CD8 T cell-vesicle binding, primary screen, mouse 2C CD8+ T cells, flow cytometry | response (vesicle binding), % at 7 µM | hit rate 0.068% among 330,000 | 2C CD8+ T cell-vesicle binding; active compounds read low;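 active means response, share of CD8 T cells binding vesicles, and their 90th percentile fluorescence all below set limits, cut at about 80% in these data, passing the limit was not always enough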;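 further: values below 100% mean blocked vesicle binding to the CD8+ T cells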
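Material: 2C TCR transgenic mouse naive CD8+ T cells, MACS-purified. Also added: QL9-charged Drosophila Ld/ICAM-1/B7-1 vesicles. Timing: binding 1.5 h at 37 °C. Measured by: high-throughput flow cytometry with anti-B7-1 and anti-CD8 staining. Read-out: percent CD8+ FL2 mean versus row control. Controls: Unloaded micro-vesicles (low), QL9 vesicles with 0.7% DMSO (high).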
UCH37 inh: inhibitors of human UCH37 deubiquitinase, primary screen, biochemical, Ub-AMC cleavage, fluorescence; Ubiquitin carboxyl-terminal hydrolase isozyme L5 (Homo sapiens), Q9Y5K5; purified proteasome/UCH37; inhibition, % (no concentration beside the values); hit rate 0.33% among 330,000;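 active means mean inhibition over replicate wells above about 20%, limit read from the data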
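Test system – human UCH37 enzyme supplied as purified proteasome complex · Incubation – 30 min preincubation with enzyme, 25 min cleavage at room temperature · Detection – AMC fluorescence from Ub-AMC cleavage, excitation 355 nm, emission 460 nm · Benchmarks – no-proteasome wells (full inhibition) and compound-free wells (no inhibition)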
MEKK2 mut-MEK5: MEK5 binding signal on mutant MEKK2 PB1, primary screen, biochemical, multiplex bead flow cytometry, Alexa488-MEK5; Alexa488-MEK5 binding to MEKK2 mutant; percent response, % at 10 µM; hit rate 0.35% among 290,000; in the data active means percent response above about 24%, passing the limit was not always enough
MEKK2wt PB1 HTS: modulators of MEK5 binding to wildtype MEKK2, primary screen, biochemical, multiplex bead flow cytometry, Alexa488-MEK5; Mitogen-activated protein kinase kinase kinase 2 (Homo sapiens), Q9Y2U5; Alexa488-MEK5 binding to MEKK2 WT; actives lie on both sides; binding response (% of control), % at 10 µM; hit rate 1.1% among 290,000; in the data active means binding response below about 67% or above about 130%
MEKK2wt confirm: modulators of MEK5 binding to wildtype MEKK2, confirmation, biochemical, single concentration, multiplex bead flow cytometry; hit rate 2.4% among 5,900; shares compounds with MEKK3 PB1 HTS; Alexa488-MEK5 binding to MEKK2 WT; actives lie on both sides; binding response (% of control), % at 10 µM; in the data active means binding response below about 16% or above about 210%; inactive means in between
MEKK2mut-MEK5: mutant MEKK2 PB1-MEK5 binding signal retest – biochemical, single concentration, multiplex bead flow cytometry, confirmation; percent response, % at 10 µM; shares compounds with MEKK3 PB1 HTS; hit rate 2% among 5,900; Alexa488-MEK5 binding to MEKK2 mutant; in the data active means percent response mostly above about 71%, no sharp cut-off; inactive means mostly below about 38%;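 further: higher means compound restores mutant binding toward wildtype level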
MEKK3 confirm: MEKK3 wild-type PB1 binding to MEK5, inhibitors, confirmation, biochemical, bead multiplex flow cytometry, single concentration, wildtype. shares compounds with MEKK3 PB1 HTS. Alexa488-MEK5 binding to MEKK3; active compounds read low. binding response (% of control), % at 10 µM. hit rate 1.8% among 5,900;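 active means binding response below 72% of control, or above a set upper limit, though filed actives all read lower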;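 further: lower values mean stronger disruption of MEK5 binding to MEKK3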
UCH37 confirm: retest of human UCH37 deubiquitinase inhibitors, confirmation, biochemical, Ub-AMC cleavage rate, fluorescence; shares compounds with UCH37 inh; Proteasome-bound UCH37; inhibition, % at 20 µM; hit rate 27% among 480;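 active means average inhibition over replicates above about 50%, so the earlier screening hit is confirmed, limit read from the data; inactive means the rest, counted as false positives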;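 further: based on cleavage rate fitted by regression over a 30 min kinetic read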
Hits are given with their value; i = inactive; nt = no result shown; + = active, no number; [ ] = another dose, or the depositor's remark. Only some compounds are listed: those with a hit (about 2.5% of all), similar ones and a draw of the others.

SMILES	Rce1 inh	MEKK3 PB1 HTS	T cell modulator	UCH37 inh	MEKK2 mut-MEK5	MEKK2wt PB1 HTS	MEKK2wt confirm	MEKK2mut-MEK5	MEKK3 confirm	others
c1ccc(-c2[nH]c[n+](CC3CO3)c2-c2ccccc2)cc1 (configuration not stated)	nt	i	i	nt	i	152	i	i	i
C=CCN1C(=O)NC(=O)/C(=C/c2ccc(OC)c(CSc3ccccn3)c2)C1=O	i	80[inhibitor]	i	i	i	i	i	i	i
CCCCn1c(C)c(C(=O)O)c2cc(OC)ccc21	i	81[inhibitor]	i	i	i	i	i	i	i
O=c1[nH]c(=O)n(C2CCCCC2)c(O)c1C=NCCCn1ccnc1	i	nt	i	i	nt	nt	nt	nt	nt
CN(CCCCC(=O)C=NO)Cc1ccccc1 (tested in a mixture with another compound)	nt	nt	nt	i	nt	nt	nt	nt	nt
CSc1ccc(C(=O)C2CCCN(Cc3cccnc3)C2)cc1 (configuration not stated)	i	i	i	nt	i	i	nt	nt	nt
COc1cccc(C2CC3C(=O)C=CC2N3Cc2ccccc2)c1 (configuration not stated)	i	157	i	i	i	i	i	i	i
CC(=O)OC1CCC2(C=NO)C(=CCC3C4CCC(=O)C4(C)CCC32)C1 (configuration not stated)	nt	nt	nt	i	nt	nt	nt	nt	nt
N#Cc1c(Cl)nc(Cl)c2c1CCN(Cc1ccccc1)C2	+	183	i	nt	i	i	i	i	i
COc1ccc(/C=N\N=C(N)N)cc1	i	i	i	nt	i	i	nt	nt	nt
CCN1C[C@]2(C)CC[C@H](OC)C34C2[C@H](OC(C)=O)[C@@]2(OCO[C@@]25C[C@H](OC)[C@H]2C[C@]3(O)C5[C@H]2OC)[C@@H]14	nt	nt	nt	i	nt	nt	nt	nt	nt
Cc1nc2c(=O)n(C)c(=O)nc-2n(C)n1	i	i	i	100	i	i	nt	nt	nt	UCH37 confirm=100
CC1=Nc2ccccc2/C1=C/c1c(O)[nH]c(=O)[nH]c1=O	i	i	i	i	i	i	nt	nt	nt
Cc1ccc2c(c1)CC1(CN2C)C(=O)NC(=O)N(CCC2=CCCCC2)C1=O (configuration not stated)	i	i	i	35	i	i	nt	nt	nt	UCH37 confirm=i
NC(N)=N/N=C/c1ccc(N(c2ccccc2)c2ccccc2)cc1	i	i	i	nt	73	235	i	i	i
CSc1ccc(C(=O)C2CCCN(Cc3cc4ccccc4[nH]3)C2)cc1 (configuration not stated)	i	i	i	i	i	217	i	i	i
NC(=N[N+](=O)[O-])N1CCN(C(=O)c2ccccc2)CC1	nt	nt	nt	i	nt	nt	nt	nt	nt
COc1ccc(CCN(C)Cc2ccc(F)cc2F)cc1OC	i	i	i	i	i	i	nt	nt	nt
CCCCCCC(=O)N/N=C/c1c(O)n(CCCC)c(=S)[nH]c1=O	i	i	i	i	i	i	nt	nt	nt
